How the values were obtained:
[1] = tested on: Artemia; assay: Toxicity against brine shrimp; format: organism-based; conditions: in vivo
[2] = biological target: 5-hydroxytryptamine receptor 2A (Rattus norvegicus) (UniProt P14842); assay: Displacement of [3H]ketanserin from rat 5HT2A receptor expressed in mouse NIH3T3 cells assessed as bound radiolabeled ligand remaining by liquid scintillation relative to control; format: cell-based
Summary of the method: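 Crude membranes from confluent NIH 3T3 cells stably expressing rat 5-HT2A receptor (DMEM, 10% calf serum, geneticin), prepared freshly in 50 mM Tris, 4 mM CaCl2, 10 µM pargyline, pH 7.4. Tritiated ligand 0.5 nM final; nonspecific binding with 10 µM 5-HT; test compounds at 100 µM. Triplicate 1 mL reactions, 30 min at 30 °C. Glass-fiber filtration, scintillation counting, reported as percent of control binding.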

Sequence of 5-hydroxytryptamine receptor 2A (Rattus norvegicus) (P14842 whole entry): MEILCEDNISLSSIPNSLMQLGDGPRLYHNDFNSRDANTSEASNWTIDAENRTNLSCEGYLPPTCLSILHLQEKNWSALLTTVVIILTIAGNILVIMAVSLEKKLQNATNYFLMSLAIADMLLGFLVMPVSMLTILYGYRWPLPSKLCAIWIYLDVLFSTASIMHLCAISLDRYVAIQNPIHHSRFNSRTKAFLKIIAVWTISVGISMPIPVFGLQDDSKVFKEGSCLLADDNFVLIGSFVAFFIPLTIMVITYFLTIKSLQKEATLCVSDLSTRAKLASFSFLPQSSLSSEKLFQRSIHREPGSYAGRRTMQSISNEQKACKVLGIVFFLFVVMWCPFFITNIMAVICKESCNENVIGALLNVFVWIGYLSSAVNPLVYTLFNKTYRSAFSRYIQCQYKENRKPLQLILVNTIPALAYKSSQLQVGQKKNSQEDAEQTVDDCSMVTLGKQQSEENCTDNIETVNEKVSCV

Compound | Activity [2] | Activity [1]
C=C(C)[C@@H]1CC[C@@](C)(O)[C@H]2CC[C@H](C)[C@@H]2C1 | – | Non-toxic
CC(=O)NC(Cc1ccc(OCC=C(C)C)cc1)C(=O)O (stereo not given) | 85% | Toxic
C[C@H]1CC[C@H]2[C@H]1C[C@H](C(C)(C)O)CC[C@@]2(C)O | – | Non-toxic
C[C@H]1CC[C@H]2[C@H]1C[C@]1([C@@H](C)CO)CC[C@]2(C)O1 | – | Non-toxic
COC(=O)C(Cc1ccc(OCC=C(C)C)cc1)NC(C)=O (stereo not given) | 85% | –

Now from value to molecule, other results behind:

Activity [2] | Compound | Activity [1]
85% | CC(C)=CCOc1ccc(CCO)cc1 [ETROGOL] | Toxic
11% | CC(=O)OCCc1ccc(OCC=C(C)C)cc1 [ETROGOL ACETATE] | Toxic
